Assay results reported in ChEMBL document CHEMBL1128250, “Structure-activity studies of 2,3,4,4a,5,9b-hexahydroindeno[1,2-c]pyridines as antispermatogenic agents for male contraception” (1995).
Values joined by “and” are separate entries in the source; they are usually repeats but may differ in a detail not shown here. Identical values can stand only once.

Key:
Mus musculus [1] = assay: Tested for its effect on testes weight 3 days after single oral dose (90 mg/kg); type: functional, Testis
Summary of the method: (§1)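 CD-1 outbred Swiss albino male mice, 5 per dose, single gavage on day 0 at 10 mL/kg. Vehicle was 0.15 M acetate buffer pH 5, ethanol/Tween-20/water (3:7:90), or 1% Tween-20 in water. CO2 euthanasia 72 h later. Testes weighed and histologically scored (spermatogenic index 0–6). Values are % reduction versus the assay's vehicle control. Positive control was 30 mg/kg of the parent compound. Significance by Dunnett's one-tailed t-test, p < 0.05.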

Mus musculus [2] = assay: Tested for its effect on spermatogenic index 3 days after single oral dose (90 mg/kg); type: functional; summary of the method: as §1
Mus musculus [3] = assay: Tested for its effect on spermatogenic index of male CD-1 mice when dosed with 3.75 mg/kg Data are means +/-standard error of the mean (n=4).; type: functional
Summary of the method: (§2)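 Male CD-1 mice gavaged daily for 35 days in 1% Tween-20 in water at 10 mL/kg. Half of each group was killed 7 days after the last dose; testes were weighed and sectioned for histology. Spermatogenic index was scored 0–6 from the cell types and late spermatids per tubule. Mean ± SEM; Dunnett's one-tailed t-test versus control.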

Mus musculus [4] = assay: Tested for its effect on spermatogenic index 3 days after single oral dose (3 mg/kg); type: functional
Summary of the method: (§3)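 Male CD-1 (ICR) mice, 7 weeks old on arrival, 5 per dose, single gavage of 10 mL/kg on day 0. Vehicle was 0.15 M acetate buffer pH 5, ethanol/Tween-20/water 3:7:90, or 1% Tween-20. Mice were killed with CO2 at 72 h and testes weighed and scored for spermatogenic index (0–6 scale). Results are % reduction versus the vehicle control. Dunnett's one-tailed t-test.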

Mus musculus [5] = assay: Tested for its effect on testes weight of male CD-1 mice when dosed with 3.75 mg/kg Data are means +/-standard error of the mean (n=4).; type: functional, Testis; summary of the method: as §2
Mus musculus [6] = assay: Tested for its effect on pregnancy index of male CD-1 mice when dosed with 7.5 mg/kg (Dunnett's one-tailed t-test, p<0.05); type: functional
Summary of the method: (§4)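 Male CD-1 mice (8–10/group) gavaged daily for 35 days, vehicle 1% Tween-20 in water, 10 mL/kg. From the day after the last dose, each male was housed with two females for up to 5 days, with vaginal copulatory plugs checked each morning. Pregnancy index is litters born per number of females.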

Mus musculus [7] = assay: Tested for its effect on spermatogenic index 3 days after single oral dose (90 mg/kg),; type: functional; summary of the method: as §1
Mus musculus [8] = assay: Tested for its effect on spermatogenic index of male CD-1 mice when dosed with 15 mg/kg (Dunnett's one-tailed t-test, p<0.05); type: functional; summary of the method: as §2
Mus musculus [9] = assay: Tested for its effect on spermatogenic index of male CD-1 mice when dosed with 7.5 mg/kg (Dunnett's one-tailed t-test, p<0.05); type: functional; summary of the method: as §2
Mus musculus [10] = assay: Tested for its effect on testes weight of male CD-1 mice when dosed with 7.5 mg/kg (Dunnett's one-tailed t-test, p<0.05); type: functional, Testis; summary of the method: as §2
Mus musculus [11] = assay: Tested for its effect on testes weight 3 days after single sub cutaneous dose (3 mg/kg); type: functional, Testis
Summary of the method: (§5)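 Single subcutaneous injection, 10 mL/kg, to male CD-1 mice (5 per dose) in ethanol/Tween-20/water (3:7:90, v/v/v) on day 0. Mice were killed at 72 h; testes were weighed and histology scored for spermatogenic index (0–6). Results are % reduction from the vehicle control, with a 30 mg/kg positive control group. Dunnett's one-tailed t-test.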

Mus musculus [12] = assay: Tested for its effect on testes weight 3 days after single sub cutaneous (10 mg/kg); type: functional, Testis; summary of the method: as §5
Mus musculus [13] = assay: Tested for its effect on spermatogenic index 3 days after single oral dose (10 mg/kg); type: functional; summary of the method: as §3
Mus musculus [14] = assay: Tested for its effect on testes weight 3 days after single oral dose (10 mg/kg); type: functional, Testis; summary of the method: as §1
Mus musculus [15] = assay: Tested for its effect on testes weight 3 days after single oral dose (30 mg/kg); type: functional, Testis; summary of the method: as §1
Mus musculus [16] = assay: Tested for its effect on testes weight of male CD-1 mice when dosed with 15 mg/kg (Dunnett's one-tailed t-test, p<0.05); type: functional, Testis; summary of the method: as §2
Mus musculus [17] = assay: Tested for its effect on pregnancy index of male CD-1 mice when dosed with 15 mg/kg (Dunnett's one-tailed t-test, p<0.05); type: functional; summary of the method: as §4
Mus musculus [18] = assay: Tested for its effect on testes weight 3 days after single sub cutaneous dose (30 mg/kg); type: functional, Testis; summary of the method: as §5
Mus musculus [19] = assay: Tested for its effect on spermatogenic index 3 days after single sub cutaneous dose (10 mg/kg); type: functional; summary of the method: as §5
Mus musculus [20] = assay: Tested for its effect on spermatogenic index 3 days after single oral dose (30 mg/kg); type: functional; summary of the method: as §1
Mus musculus [21] = assay: Tested for its effect on pregnancy index of male CD-1 mice when dosed with 3.75 mg/kg Data are means +/-standard error of the mean (n=4).; type: functional; summary of the method: as §4
Mus musculus [22] = assay: Tested for its effect on spermatogenic index 3 days after single oral dose (3 mg/kg),; type: functional; summary of the method: as §3
Mus musculus [23] = assay: Tested for its effect on testes weight 3 days after single oral dose (3 mg/kg); type: functional, Testis; summary of the method: as §3
Mus musculus [24] = assay: Tested for its effect on spermatogenic index 3 days after single oral dose (10 mg/kg),; type: functional; summary of the method: as §1
Mus musculus [25] = assay: tested for its effect on testes weight 3 days after single oral dose (30 mg/kg); type: functional, Testis
Summary of the method: (§6)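 Male CD-1 (ICR)BR outbred Swiss albino mice, 5/dose, given one oral gavage dose (10 mL/kg) on day 0 in 0.15 M acetate buffer pH 5, ethanol/Tween-20/water (3:7:90), or 1% Tween-20 in water; vehicle and positive-control groups in each assay. Killed by CO2 72 h later; testes weighed. Expressed as % reduction versus vehicle control; Dunnett's one-tailed t-test.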

Mus musculus [26] = assay: tested for its effect on spermatogenic index 3 days after single oral dose (10 mg/kg); type: functional
Summary of the method: (§7)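 Male CD-1 (ICR)BR outbred Swiss albino mice, 5/dose, single oral gavage dose (10 mL/kg) on day 0 in acetate buffer pH 5 or Tween-20-based vehicle; killed 72 h later. Testis cross-sections scored histologically on a 0–6 spermatogenic index (Sertoli only to >100 late spermatids/tubule). Reported as % reduction versus vehicle control; Dunnett's one-tailed t-test.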

Mus musculus [27] = assay: tested for its effect on testes weight 3 days after single oral dose (90 mg/kg); type: functional, Testis; summary of the method: as §6
Mus musculus [28] = assay: tested for its effect on spermatogenic index 3 days after single oral dose (30 mg/kg); type: functional; summary of the method: as §7
Mus musculus [29] = assay: Tested for its effect on spermatogenic index 3 days after single sub cutaneous dose (3 mg/kg); type: functional; summary of the method: as §5

Compound | Reduction (Mus musculus [1]) | Reduction (Mus musculus [7]) | Reduction (Mus musculus [13]) | Reduction (Mus musculus [14]) | Reduction (Mus musculus [15]) | Reduction (Mus musculus [20]) | also measured
CCN1CC[C@H]2[C@H](c3ccc(C(=O)O)cc3)c3cc(C)ccc3[C@H]2C1.Cl (stereo in doubt; (l)-10k) | -7% |  |  |  |  |  | Reduction (Mus musculus [2]): 0%
CCN1CC[C@H]2[C@H](c3ccc(C(=O)OC)cc3)c3cc(C)ccc3[C@H]2C1.Cl |  | -5% | 27% | 17% | 32% and 30% | 57% and 46% and 61% | Spermatogenic index (Mus musculus [3]): 5.5; Reduction (Mus musculus [4]): 5%; Testes weight (Mus musculus [5]): 219.08 mg; Pregnancy index (Mus musculus [6]): 2; Spermatogenic index (Mus musculus [8]): 1.6; Spermatogenic index (Mus musculus [9]): 3; Testes weight (Mus musculus [10]): 114.7 mg; Reduction (Mus musculus [11]): 10%; Reduction (Mus musculus [12]): 1%; Testes weight (Mus musculus [16]): 108.94 mg; Reduction (Mus musculus [2]): 68%; Pregnancy index (Mus musculus [17]): 0; Reduction (Mus musculus [18]): 19%; Reduction (Mus musculus [19]): 28%; Pregnancy index (Mus musculus [21]): 16
CCc1ccc2c(c1)[C@@H](c1ccc(C(=O)OC)cc1)[C@@H]1CCN(CC)C[C@H]21.Cl |  |  | -4% | 0% | 8% | 23% | Reduction (Mus musculus [22]): 4%; Reduction (Mus musculus [23]): -18%
CCN1CC[C@H]2[C@H](c3ccccc3C)c3cc(C)ccc3[C@H]2C1.Cl | 3% | -9% |  |  |  |  | 
CCc1ccc2c(c1)[C@@H](c1ccc(C)cc1)[C@@H]1CCN(CC)C[C@H]21.Cl |  |  | 7% | 2% | 26% | 33% | Reduction (Mus musculus [22]): -2%; Reduction (Mus musculus [23]): 3%
CCN1CC[C@H]2[C@H](c3ccc(C)cc3)c3ccccc3[C@H]2C1.Cl | 20% |  |  | 5% | 3% | 20% | Reduction (Mus musculus [24]): 0%; Reduction (Mus musculus [2]): 35%
Cc1ccc([C@@H]2c3cc(C)ccc3[C@H]3CN(C)CC[C@@H]23)cc1.Cl | 8% | -3% |  |  |  |  | Reduction (Mus musculus [25]): 18%; Reduction (Mus musculus [26]): 26%; Reduction (Mus musculus [27]): 7%; Reduction (Mus musculus [28]): 38%
Cc1ccc([C@@H]2c3cc(C)ccc3[C@H]3CN(C(C)C)CC[C@@H]23)cc1.Cl | 23% |  |  | 7% | 15% | 28% | Reduction (Mus musculus [24]): 10%; Reduction (Mus musculus [2]): 45%
CCN1CCC(C(O)(c2ccc(C)cc2)c2ccc(C)cc2)CC1.Cl | -21% | 0% |  |  |  |  | 
CCN1CCC(C(O)c2ccc(C)cc2)C(c2ccc(C)cc2)C1.Cl (stereo in doubt; 16b) | 0% | 0% |  |  |  |  | 
CCN1CC[C@H]2[C@H](c3ccc(C(=O)O)cc3)c3cc(C)ccc3[C@H]2C1.Cl (stereo in doubt; 10k) |  |  | 36% | 24% | 28% | 51% and 35% | Reduction (Mus musculus [22]): 2%; Reduction (Mus musculus [23]): 13%; Reduction (Mus musculus [11]): 5%; Reduction (Mus musculus [12]): -3%; Reduction (Mus musculus [29]): 8%; Reduction (Mus musculus [18]): 17%; Reduction (Mus musculus [19]): 27%
CCN1CC[C@H]2[C@H](c3ccccc3)c3cc(C)ccc3[C@H]2C1.Cl | -8% | -9% |  |  |  |  | 
CCN1CC[C@@H]2[C@@H](c3ccc(C)cc3)c3cc(C)ccc3[C@H]2C1.Cl | -18% | 0% |  |  |  |  | 
CCN1CC[C@H]2[C@H](c3ccc(C=O)cc3)c3cc(C)ccc3[C@H]2C1.Cl |  |  | 2% | 6% | 7% | 31% and 30% | Reduction (Mus musculus [22]): 0%; Reduction (Mus musculus [23]): 7%; Reduction (Mus musculus [18]): -4%
